Measurements taken from ChEMBL document CHEMBL3232750, “Synthesis, structure-activity relationships, and in vitro antibacterial and antifungal activity evaluations of novel pyrazole carboxylic and dicarboxylic acid derivatives” (2014).
In brackets after ≈: the same amount, converted by molar mass. Activity calls are given as the source filed them. The rule behind the calls is not given here.

Columns and labels:
Staphylococcus aureus [1] = assay: Antibacterial activity against Staphylococcus aureus at 30 ug/disc at 37 degC after 24 hrs by agar well diffusion assay; assay type: functional; settings: read-out: DIZ
Procedure, shortened: (§1)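 Positive-control antibiotic disc on Nutrient Agar swabbed with 10^8 CFU/mL bacteria. Plates pre-incubated 2 h at 25 °C, then 24 h at 37 °C. Inhibition zone diameter measured in mm. Duplicate.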

Staphylococcus aureus [2] = assay: Antibacterial activity against methicillin-resistant Staphylococcus aureus at 37 degC after 24 hrs by agar well diffusion assay; assay type: functional
Procedure, shortened: (§2)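 Bacteria kept on Nutrient Agar slants at 4 °C and subcultured before use. Suspensions of 10^8 CFU/mL were swabbed onto Nutrient Agar and the plates dried 40 min at 35 °C. Compounds were dissolved in DMSO starting at 2.5 mg/ml, serially diluted two-fold, and loaded into 6 mm wells. Plates were pre-incubated 2 h at 25 °C, then 24 h at 37 °C. Inhibition zones were read and the MIC taken as the lowest inhibiting concentration. Duplicates were run.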

Escherichia coli [3] = assay: Antibacterial activity against Escherichia coli at 30 ug/disc at 37 degC after 24 hrs by agar well diffusion assay; assay type: functional; settings: read-out: DIZ; procedure, shortened: as §1
Candida parapsilosis [4] = assay: Antifungal activity against Candida parapsilosis at 25 degC after 48 hrs by agar well diffusion assay; assay type: functional
Procedure, shortened: (§3)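 Yeast suspensions of 10^7 CFU/mL were swabbed onto Sabouraud Dextrose Agar and dried about 40 min at 35 °C. Compounds were dissolved in DMSO (2.5 mg/ml initial) and diluted two-fold in DMSO, then loaded into 6 mm wells. Plates: 2 h pre-incubation at 25 °C, then 48 h at 25 °C. MIC read as the lowest concentration inhibiting growth around the well, in duplicate. The C. albicans clinical isolate came from a hospitalized patient at Eskisehir Osmangazi University hospital; the standard strain came from a culture collection.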

Candida albicans [5] = assay: Antifungal activity against Candida albicans at 25 degC after 48 hrs by agar well diffusion assay; assay type: functional; procedure, shortened: as §3
Escherichia coli [6] = assay: Antibacterial activity against Escherichia coli at 37 degC after 24 hrs by agar well diffusion assay; assay type: functional, organism-based
Procedure, shortened: (§4)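 Compounds dissolved in DMSO at 2.5 mg/ml initial concentration, then serially diluted two-fold in DMSO. Nutrient Agar plates were swabbed with 10^8 CFU/mL bacteria and dried about 40 min at 35 °C. Solution was placed in 6 mm wells, then 2 h pre-incubation at 25 °C and 24 h at 37 °C. MIC is the lowest concentration giving a growth-inhibition zone around the well. Duplicate.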

Candida tropicalis [7] = assay: Antifungal activity against Candida tropicalis at 25 degC after 48 hrs by agar well diffusion assay; assay type: functional; procedure, shortened: as §3
Candida albicans [8] = assay: Antifungal activity against Candida albicans ESOGU at 25 degC after 48 hrs by agar well diffusion assay; assay type: functional; procedure, shortened: as §3
Nakaseomyces glabratus [9] = assay: Antifungal activity against Candida glabrata at 25 degC after 48 hrs by agar well diffusion assay; assay type: functional; procedure, shortened: as §3
Staphylococcus aureus [10] = assay: Antibacterial activity against Staphylococcus aureus at 37 degC after 24 hrs by agar well diffusion assay; assay type: functional; procedure, shortened: as §4
Pseudomonas aeruginosa = assay: Antibacterial activity against Pseudomonas aeruginosa at 37 degC after 24 hrs by agar well diffusion assay; assay type: functional, organism-based; procedure, shortened: as §4
Enterococcus = assay: Antibacterial activity against vancomycin-resistant Enterococcus species at 37 degC after 24 hrs by agar well diffusion assay; assay type: functional, organism-based; procedure, shortened: as §2
Candida tropicalis [11] = assay: Antifungal activity against Candida tropicalis at 100 U/disc at 25 degC after 48 hrs by agar well diffusion assay; assay type: functional, organism-based
Procedure, shortened: (§5)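 Yeasts kept on Sabouraud Dextrose Agar slants at 4 °C and subcultured before use. Suspensions of 10^7 CFU/mL were swabbed onto Sabouraud Dextrose Agar and the plates dried 40 min at 35 °C. The nystatin positive-control disc carried 100 U. Plates were pre-incubated 2 h at 25 °C, then incubated 48 h at 25 °C. The growth-inhibition zone diameter was measured in mm, in duplicate.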

Nakaseomyces glabratus [12] = assay: Antifungal activity against Candida glabrata at 100 U/disc at 25 degC after 48 hrs by agar well diffusion assay; assay type: functional, organism-based; procedure, shortened: as §5
Candida parapsilosis [13] = assay: Antifungal activity against Candida parapsilosis at 100 U/disc at 25 degC after 48 hrs by agar well diffusion assay; assay type: functional, organism-based; procedure, shortened: as §5

| Compound | zone of inhibition at 30 µg/disc (Staphylococcus aureus [1]) | Activity (Staphylococcus aureus [2]) | zone of inhibition at 30 µg/disc (Escherichia coli [3]) | Activity (Candida parapsilosis [4]) | MIC (Candida albicans [5]) | Activity (Escherichia coli [6]) | Activity (Candida tropicalis [7]) | Activity (Candida albicans [8]) | Activity (Nakaseomyces glabratus [9]) | Activity (Staphylococcus aureus [10]) | Activity (Pseudomonas aeruginosa) | Activity (Enterococcus) | inhibition zone (IZ) (Candida tropicalis [11]) | inhibition zone (IZ) (Nakaseomyces glabratus [12]) | inhibition zone (IZ) (Candida parapsilosis [13]) |
| --- | --- | --- | --- | --- | --- | --- | --- | --- | --- | --- | --- | --- | --- | --- | --- |
| CO/N=C(\C(=O)N[C@@H]1C(=O)N2C(C(=O)O)=C(COC(C)=O)CS[C@H]12)c1csc(N)n1 [CEFOTAXIME] | 35 mm | inactive | 45 mm | – | – | – | – | – | – | – | – | – | – | – | – |
| O=C(Nc1ccc(C(F)(F)F)cc1)c1nn(-c2cccc([N+](=O)[O-])c2)c(-c2ccccc2)c1C(=O)Nc1ccc(C(F)(F)F)cc1 | – | inactive | – | inactive | 50 µg/mL (≈ 78.2 µM) | inactive | inactive | inactive | inactive | inactive | inactive | inactive | – | – | – |
| NYSTATIN | – | – | – | – | – | – | – | – | – | – | – | – | 19 mm | 24 mm | 19 mm |
